# IMP-1 inhibitor = blocks Pseudomonas aeruginosa IMP-1 metallo-beta-lactamase; purified IMP-1, nitrocefin hydrolysis, epi-absorbance fluorescence; inhibition, % at 5.6 µM; hit rate 0.45% among 290,000; AID 1556;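 active = inhibition above the mean plus 3 SD of all compounds in the same screening run, cut at about 4.5% in these data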;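 note: 0% = IMP-1 with DMSO and 100% = DMSO wells lacking enzyme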
#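 assay system = purified recombinant IMP-1 metallo-beta-lactamase enzyme | schedule = 15 min preincubation plus 25 min reaction at 25 °C | signal = Epi-absorbance fluorescence, 480 nm excitation, 530 nm emission | read-out basis = percent inhibition from optical density relative to buffer-blank wells | controls = IMP-1 with DMSO as 0%, enzyme-free DMSO as 100%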
# ARFGAP1 inh = rat ARFGAP1 inhibition; hit rate 0.26% among 360,000; inhibition, % at 16.5 µM; Arfgap1-stimulated ARF1 GTP hydrolysis, GDP FP detection; Q62848;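 active = inhibition above a per-plate limit, mean inhibition of low control wells plus 3 SD, cut at about 25% in these data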;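 note: 0% = DMSO wells with enzyme and 100% = wells lacking Arfgap1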
#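 Material: rat Arfgap1 GAP domain (His6, aa 1-136), purified enzyme. Also added: human ARF1(Δ1-17)-GTP substrate. Compound dosing: 16.5 µM single point, 1.26% DMSO. Timing: enzyme reaction 120 min at 25 °C after 20 min preincubation. Signal: GDP detection by fluorescence polarization. Read-out basis: percent inhibition of GAP-stimulated GDP formation, scaled between DMSO and no-Arfgap1 medians.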
# VIM-2 inhibitor = blocks Pseudomonas aeruginosa VIM-2 metallo-beta-lactamase | purified VIM-2, nitrocefin hydrolysis, epi-absorbance fluorescence | inhibition, % at 5.6 µM | hit rate 0.89% among 290,000 | AID 1527;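 active = inhibition above the mean of all tested compounds plus 3 SD, cutoff set per screening run, cut at about 7.5% in these data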;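 note: red hydrolysis product quenches plate fluorescence so inhibitors raise well fluorescence; 0% = enzyme with DMSO and 100% = DMSO without enzyme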
# PHOSPHO1 inh = PHOSPHO1 (human) inhibition; recombinant PHOSPHO1, absorbance phosphatase assay; inhibition, % at 13.3 µM; hit rate 1.1% among 290,000; AID 1565; in the data active = inhibition above about 60%
# Target sequence (Q8TCT1 whole entry, looked up): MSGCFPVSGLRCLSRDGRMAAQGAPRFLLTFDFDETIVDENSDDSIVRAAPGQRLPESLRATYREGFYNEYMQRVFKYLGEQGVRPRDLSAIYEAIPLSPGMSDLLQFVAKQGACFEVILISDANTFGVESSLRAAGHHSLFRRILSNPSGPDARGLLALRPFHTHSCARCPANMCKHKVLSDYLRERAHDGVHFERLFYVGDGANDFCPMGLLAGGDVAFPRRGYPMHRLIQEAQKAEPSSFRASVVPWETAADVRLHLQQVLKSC
# ASAP1 inh = ASAP1 ArfGAP inhibition; Q9ULH1; ASAP1-stimulated ARF1 GTP hydrolysis, GDP FP detection; inhibition, % at 16.5 µM; hit rate 0.19% among 360,000; AID 624377; in the data active = inhibition above about 25%;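 note: 0% = vehicle with enzyme and substrate and 100% = no enzyme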
# Target sequence (Q9ULH1 325-724 limits assumed): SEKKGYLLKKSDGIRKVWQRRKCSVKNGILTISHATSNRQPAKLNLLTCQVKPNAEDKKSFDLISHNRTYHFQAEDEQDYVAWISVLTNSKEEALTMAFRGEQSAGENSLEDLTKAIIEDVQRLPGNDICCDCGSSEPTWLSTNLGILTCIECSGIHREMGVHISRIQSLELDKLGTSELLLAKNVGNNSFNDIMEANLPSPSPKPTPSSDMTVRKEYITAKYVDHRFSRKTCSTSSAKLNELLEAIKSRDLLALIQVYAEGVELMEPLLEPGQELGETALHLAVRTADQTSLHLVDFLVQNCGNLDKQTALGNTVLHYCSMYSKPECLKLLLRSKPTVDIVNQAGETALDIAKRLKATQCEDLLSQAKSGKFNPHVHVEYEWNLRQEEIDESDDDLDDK
# Calb FLC = C. albicans growth modulation with fluconazole; C. albicans CaCi-2 + fluconazole, Alamar Blue growth, 48 h; growth inhibition, % (test concentration not listed); hit rate 0.57% among 300,000;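 active = growth inhibition above about 58% in most replicates, limit read from the data, passing the limit was not always enough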;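 note: all wells also contain fluconazole at 8 µg/ml as a sub-toxic cotreatment; 0% = median of DMSO wells and 100% = median of geldanamycin control wells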
# Starred values were filed as active, the others as inactive; · = no result shown. Shown are actives, neighbours in structure and some others; about 2.6% of the full set was active somewhere.
SMILES,IMP-1 inhibitor,ARFGAP1 inh,VIM-2 inhibitor,PHOSPHO1 inh,ASAP1 inh,Calb FLC
Cc1ccc(CCCOC(=O)C[N+]2(C)CCOCC2)cc1,1,2,2,89*,13,-9
CC12CC(c3ccccc3O1)N(C(=O)c1ccco1)C(=S)N2c1ccc(F)cc1 (stereo unspecified),-2,0,0,71*,2,26
CC(=O)OCC(=O)NCC1CCN(C(=O)C(=O)c2cc3ccccc3o2)CC1,·,4,·,·,-12,·
Cc1ccc2c(c1)c1nc3ccccc3nc1n2CCN1CCOCC1,-3,9,2,7,1,-25
COC(=O)c1ccc(OCC(=O)NC2CCCCCC2)cc1,-6,4,-2,63*,10,-17
Cc1cc(C(=O)N2CC=C(c3ccccc3)CC2)c2ccccc2n1,·,-4,·,·,12,0
COc1ccc(N=C2Sc3ccccc3[C@@H]3C[C@H]4[C@H](CON4C)CN23)c(OC)c1,·,-4,·,·,0,·
CC(=O)c1ccc(NC(=O)c2ccc(NC(=O)c3ccco3)cc2)cc1,19*,·,3,10,·,-10
O=C(/C=C(\Nc1cccc(Cl)c1F)c1ccccc1)c1ccccc1,·,0,·,·,-3,·
COc1ccc(C(=S)NCS(=O)(=O)c2ccc(C)cc2)cc1,-1,5,-1,-15,-6,-4
CCCCn1c(=O)[nH]c(=O)c2c1nc(-c1ccc(-c3ccccc3Br)o1)n2CC,-2,-1,-2,30,15,104*
CC12C=CC(C)(C3C(=O)NC(=O)C31)C1C3C(=O)NC(=O)C3C12 (stereo unspecified),·,2,·,·,5,·
CCOC(=O)COn1c(-c2cccc(Cl)c2)nc2ccc([N+](=O)[O-])cc21,-1,3,-2,65*,-8,7
COc1ccc(C(=O)Nc2ccccc2-c2nnn(CC(N)=O)n2)cc1,·,-6,·,·,4,·
S=c1[nH]ncn1/N=C/c1ccc(Br)cc1,-1,-7,-4,96*,-5,0
CCOc1cccc(C2C(C(=O)c3ccc(C)o3)=C(O)C(=O)N2Cc2ccncc2)c1 (stereo unspecified),2,8,5,-36,-10,30
Cc1cc(C)n(-c2nc(NCCCN(C)C)c3c4c(sc3n2)CCCC4)n1,-4,10,0,24,-4,50
CCCn1c(N2CCN(Cc3ccc(Cl)cc3)CC2)nc2ccccc21,0,5,-2,36,-8,52
CCOc1ccccc1NC(=O)CCNS(=O)(=O)c1ccc(NC(C)=O)cc1,-2,7,0,28,-7,-3
CC(=O)N1CCN(c2ccc(N3CCN(Cc4ccccc4)[C@@H](C)C3)c(C)c2)[C@@H](C)C1,·,2,·,·,5,·
CCN(CC)C(=O)C1=C(C)N(CCCOC)C(=O)C(CC(=O)NCCc2ccccn2)C1 (stereo unspecified),·,-15,·,·,-7,·
CC(C)=C1C(=O)NN(c2ccc(F)c(Cl)c2)C1=O,-6,-1,-1,31,-5,101*
O=C(O)c1cccc(N/N=C/c2ccc(OC(F)(F)F)cc2)c1,-1,-5,-1,·,-11,-1
O=C(C1CCN(S(=O)(=O)c2ccccc2F)CC1)N1CCCC1,·,-4,·,·,-11,·
COc1cc2c(cc1OC)C(c1ccccc1)CC2=O (stereo unspecified),10*,-2,2,27,-9,-1
SMILES,IMP-1 inhibitor,ARFGAP1 inh,VIM-2 inhibitor,PHOSPHO1 inh,ASAP1 inh,Calb FLC
Cc1cc(C)cc(-n2nnc(C(=O)NCc3ccc4c(c3)OCO4)c2N)c1,-7,2,1,-2,12,-29
Nc1ccc2c(c1)C(=O)C(=O)c1ccccc1-2,-4,-16,8,62*,-17,-3
CCOC(=O)c1sc(NC(=O)CSc2nc(C)cc(-c3ccccc3)n2)c(C#N)c1C,-1,3,2,88*,-2,8
CCOC(=O)CNc1nc(OCC#N)nc(N2CCOCC2)n1,20*,11,-2,26,6,0
O=C(Nc1cccc(Cl)c1)O/N=C\c1ccncc1,-2,1,1,36,-3,-7
Cc1ccc2nc(Cl)c3cc(C(=O)N(CCN(C)C)Cc4ccco4)sc3c2c1,2,-2,8.3*,-11,2,11
Cc1nn(-c2ccccc2)c(N)c1N=Nc1ccc(Cl)cc1,-1,2,-2,3,6,98*
CCc1cc[n+](-c2nc([O-])sc2C=O)cc1,-2,0,0,79*,-7,-6
CCCOC(=O)CSC1=C(C#N)C(c2ccccc2OCC)C(C#N)C(=O)N1 (stereo unspecified),-4,9,-2,75*,-1,5
Nc1nonc1C(=O)NCCN=Cc1cc(Cc2ccccc2)cc(Br)c1O,8.7*,·,-4,18,·,-2
CC(C)(C)c1ccc(C(=O)NC(=S)NNC(=O)COc2ccccc2)cc1,-3,-7,-3,-5,-11,101*
CCOC(=O)c1cnc(-n2nc(C)cc2C)nc1NCCO,-2,3,1,15,1,5
CCN1CCN(C(=O)c2cc3c(=O)oc4ccc(C)cc4c3s2)CC1,-2,-9,8.4*,24,7,3
Cc1cccn2c(=O)c3cc(C(=O)NCCc4ccccc4)c(=N)n(Cc4ccco4)c3nc12,-4,-6,9.1*,32,1,12
CCOC(=O)N1CCN(c2cc3[nH]c(=S)[nH]c3cc2F)CC1,-5,2,-4,57,2,7
CC[C@H](C)[C@@H](CO)NC(=O)[C@H]1O[C@@H](n2ccc(=O)[nH]c2=O)[C@H](O)[C@@H]1O,·,0,·,·,7,·
CC(NC(=O)c1ccc(C(F)(F)F)cc1)C(c1ccccc1)N1CCOCC1 (stereo unspecified),-1,-7,0,63*,-5,-3
COCCNC(=O)C1CCCN(C(=O)c2ccnc(Cl)c2)CC1 (stereo unspecified),·,-2,·,·,8,·
Cc1ccc(C)c(Nc2nc3ccc(C)cc3n3cnnc23)c1,-4,2,-2,-18,-9,3
O=C1N(O)C2(C=CCCC2)/C(=N\O)C12CCCCC2 (stereo unspecified),1,-2,10*,-4,0,7
COc1ccc(OC)c(C2CC(=O)N3CN(c4cccc(Cl)c4)CSC3=C2C#N)c1 (stereo unspecified),-1,9,2,94*,1,0
COC(=O)C(C(=O)OC)c1ccccc1NS(=O)(=O)c1c(C)cc(C)cc1C,·,3,·,·,3,·
Cc1cc(=O)n2c3ccccc3n(CC(O)CN3CCC(C)CC3)c2c1C#N (stereo unspecified),1,1,4,-9,4,-7
COc1ccc(-c2csc(N(CC3CCCO3)C(=O)c3ccco3)n2)cc1 (stereo unspecified),-4,-2,-4,11,6,98*
